Measurements: ChEMBL document CHEMBL3612031, “Incorporation of a Michael acceptor enhances the antitumor activity of triterpenoic acids” (Eur J Med Chem, 2015)
Calls of active or inactive are those of the source. The rule behind the calls is not given here.

Legend:
Assay type in all cases: functional, cell-based
A549 = assay: Cytotoxicity against human A549 cells assessed as cell survival after 96 hrs by SRB assay; details: for EC50: A549, 96 h
In short: (§1)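 Monolayers kept in RPMI 1640 with 10 % heat-inactivated FBS and penicillin/streptomycin, 37 °C, 5 % CO2. Exponentially growing cells seeded day 0 at densities avoiding confluence. After 24 h, serial dilutions 0-100 µM for 96 h, DMSO or DMF ≤0.5 % final. Fixed with 10 % TCA at 4 °C, stained 0.4 % SRB ~20 min, washed with 1 % acetic acid, dye dissolved in 10 mM Tris base, A570 read. Survival taken relative to untreated controls. EC50 fitted by two-parameter Hill equation, mean of three independent experiments each run in triplicate.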

8505C = assay: Cytotoxicity against human 8505C cells assessed as cell survival after 96 hrs by SRB assay; in short: as §1
MCF7 [1] = assay: Cytotoxicity against human MCF7 cells assessed as cell survival after 96 hrs by SRB assay; details: for EC50: MCF7, 96 h; in short: as §1
HT-29 = assay: Cytotoxicity against human HT-29 cells assessed as cell survival after 96 hrs by SRB assay; details: for EC50: HT-29, 96 h; in short: as §1
[2] = (§2) Cytotoxicity against human 518A2 cells assessed as cell survival after 96 hrs by SRB assay; details: 518A2, 96 h; in short: as §1
518A2 = assay: as §2; in short: as §1
MCF7 [3] = assay: Cytotoxicity against human MCF7 cells assessed as inhibition of cell proliferation after 3 days by radioactive thymidine incorporation assay; details: MCF7, 72 h

Row | Structure (SMILES) | EC50 (A549) [µM] | EC50 (8505C) [µM] | EC50 (MCF7 [1]) [µM] | EC50 (HT-29) [µM] | EC50 [2] [µM] | Activity (A549) | Activity (8505C) | Activity (MCF7 [1]) | Activity (HT-29) | Activity (518A2) | EC50 (MCF7 [3]) [µM]
1 | C=C1C[C@]2(C)[C@H]3C(=O)C=C4[C@@H]5[C@@H](C)[C@H](C)CC[C@]5(C(=O)OC)CC[C@@]4(C)[C@]3(C)CC[C@H]2C(C)(C)C1=O | 1.57 | 1.62 | 4.68 | 3.16 | 1.51 | – | – | – | – | – | –
2 | C=C1C[C@]2(C)[C@H]3C(=O)C=C4[C@@H]5C[C@@](C)(C(=O)OC)CC[C@]5(C)CC[C@@]4(C)[C@]3(C)CC[C@H]2C(C)(C)[C@H]1O | – | – | – | – | – | inactive | inactive | inactive | inactive | inactive | –
3 | COC(=O)[C@]12CCC(C)(C)C[C@H]1C1=CC[C@@H]3[C@@]4(C)CC[C@H](O)C(C)(C)[C@@H]4CC[C@@]3(C)[C@]1(C)CC2 [METHYL OLEANOLATE] | – | – | > 30 | > 30 | > 30 | – | – | – | – | – | –
4 | COC(=O)[C@]12CC[C@@H](C)[C@H](C)[C@H]1C1=CC(=O)[C@@H]3[C@@]4(C)CC(Br)(Br)C(=O)C(C)(C)[C@@H]4CC[C@@]3(C)[C@]1(C)CC2 | – | – | – | – | – | Active | Active | Active | Active | Active | –
5 | CC1(C)CC[C@]2(C(=O)O)CC[C@]3(C)C(=CC[C@@H]4[C@@]5(C)CC[C@H](O)C(C)(C)[C@@H]5CC[C@]43C)[C@@H]2C1 [OLEANOLIC_ACID] | > 30 | > 30 | > 30 | > 30 | > 30 | – | – | – | – | – | –
6 | COC(=O)[C@]12CC[C@@H](C)[C@H](C)[C@H]1C1=CC(=O)[C@@H]3[C@@]4(C)CC[C@H](O)C(C)(C)[C@@H]4CC[C@@]3(C)[C@]1(C)CC2 | – | – | > 30 | > 30 | > 30 | – | – | – | – | – | –
7 | COC(=O)[C@]12CC[C@@H](C)[C@H](C)[C@H]1C1=CC[C@@H]3[C@@]4(C)C[C@H](C)C(=O)C(C)(C)[C@@H]4CC[C@@]3(C)[C@]1(C)CC2 | – | – | – | – | – | inactive | inactive | inactive | inactive | inactive | –
8 | C=C1C[C@]2(C)[C@H]3C(=O)C=C4[C@@H]5CC(C)(C)CC[C@]5(C(=O)OC)CC[C@@]4(C)[C@]3(C)CC[C@H]2C(C)(C)C1=O | 17.9 | 15.5 | – | – | 16.8 | – | – | – | – | – | –
9 | CC1(C)CC[C@]2(C(=O)O)CC[C@]3(C)[C@H](C(=O)C=C4[C@@]5(C)C=C(C#N)C(=O)C(C)(C)[C@@H]5CC[C@]43C)[C@@H]2C1 [BARDOXOLONE] | – | – | – | – | – | – | – | – | – | – | 0.16
10 | COC(=O)[C@]12CC[C@@H](C)[C@H](C)[C@H]1C1=CC[C@@H]3[C@@]4(C)CC[C@H](O)C(C)(C)[C@@H]4CC[C@@]3(C)[C@]1(C)CC2 [METHYL URSOLATE] | – | – | > 30 | > 30 | > 30 | – | – | – | – | – | –
11 | CC(=O)[C@@H]1CC[C@]2(C(=O)O)CC[C@]3(C)[C@H](CC[C@@H]4[C@@]5(C)CC[C@H](O)C(C)(C)[C@@H]5CC[C@]43C)[C@@H]12 [PLATANIC ACID] | 1.54 | 1.57 | 1.55 | 1.69 | 1.5 | – | – | – | – | – | –
12 | C=C1C[C@]2(C)[C@H]3C(=O)C=C4[C@@H]5C[C@@](C)(C(=O)OC)CC[C@]5(C)CC[C@@]4(C)[C@]3(C)CC[C@H]2C(C)(C)C1=O | > 30 | > 30 | 0.74 | > 30 | > 30 | – | – | – | – | – | –
13 | COC(=O)[C@]12CCC(C)(C)C[C@H]1C1=CC(=O)[C@@H]3[C@@]4(C)CC[C@H](O)C(C)(C)[C@@H]4CC[C@@]3(C)[C@]1(C)CC2 | – | – | 28.7 | 27.6 | > 30 | – | – | – | – | – | –
14 | C[C@H]1[C@H](C)CC[C@]2(C(=O)O)CC[C@]3(C)C(=CC[C@@H]4[C@@]5(C)CC[C@H](O)C(C)(C)[C@@H]5CC[C@]43C)[C@H]12 [URSOLIC ACID] | 15.5 | 13.5 | 12.7 | 10.6 | 14.7 | – | – | – | – | – | –
15 | COC(=O)[C@]12CCC(C)(C)C[C@H]1C1=CC(=O)[C@@H]3[C@@]4(C)CC(Br)(Br)C(=O)C(C)(C)[C@@H]4CC[C@@]3(C)[C@]1(C)CC2 | – | – | – | – | – | Active | Active | Active | Active | Active | –
16 | C=C1C[C@]2(C)[C@H]3CC=C4[C@@H]5CC(C)(C)CC[C@]5(C(=O)OC)CC[C@@]4(C)[C@]3(C)CC[C@H]2C(C)(C)C1=O | > 30 | > 30 | > 30 | > 30 | > 30 | – | – | – | – | – | –
17 | COC(=O)[C@]12CCC(C)(C)C[C@H]1C1=CC(=O)[C@@H]3[C@@]4(C)CCC(=O)C(C)(C)[C@@H]4CC[C@@]3(C)[C@]1(C)CC2 | – | – | > 30 | – | – | – | – | – | – | – | –
18 | COC(=O)[C@]12CC[C@@H](C)[C@H](C)[C@H]1C1=CC[C@@H]3[C@@]4(C)CC(Br)(Br)C(=O)C(C)(C)[C@@H]4CC[C@@]3(C)[C@]1(C)CC2 | – | – | – | – | – | Active | Active | Active | Active | Active | –
19 | COC(=O)[C@@]1(C)CC[C@]2(C)CC[C@]3(C)C(=CC(=O)[C@@H]4[C@@]5(C)CC[C@H](O)C(C)(C)[C@@H]5CC[C@]43C)[C@@H]2C1 | > 30 | > 30 | > 30 | > 30 | > 30 | – | – | – | – | – | –
20 | COC(=O)[C@@]1(C)CC[C@]2(C)CC[C@]3(C)C(=CC(=O)[C@@H]4[C@@]5(C)CCC(=O)C(C)(C)[C@@H]5CC[C@]43C)[C@@H]2C1 | 26.1 | 20.5 | 16.7 | 26.7 | > 30 | – | – | – | – | – | –
21 | CC1(C)[C@@H](O)CC[C@]2(C)[C@H]3C(=O)C=C4[C@@H]5C[C@@](C)(C(=O)O)CC[C@]5(C)CC[C@@]4(C)[C@]3(C)CC[C@@H]12 [ENOXOLONE] | 82.8 | 86.5 | 84.7 | 80.1 | 83.9 | – | – | – | – | – | –
22 | C=C1C[C@]2(C)[C@H]3CC=C4[C@@H]5[C@@H](C)[C@H](C)CC[C@]5(C(=O)OC)CC[C@@]4(C)[C@]3(C)CC[C@H]2C(C)(C)C1=O | 2.93 | 6.1 | 4.43 | 1.35 | 2.16 | – | – | – | – | – | –
23 | COC(=O)[C@]12CC[C@@H](C)[C@H](C)[C@H]1C1=CC(=O)[C@@H]3[C@@]4(C)CCC(=O)C(C)(C)[C@@H]4CC[C@@]3(C)[C@]1(C)CC2 | 3.83 | 4.32 | 4.24 | 3.71 | 3.71 | – | – | – | – | – | –
